Results taken from ChEMBL document CHEMBL2331153, “Structural investigation and biological activity of sesquiterpene lactones from the traditional Chinese herb Inula racemosa” (J Nat Prod, 2013).
Values after ≈ are worked out from the molar mass of the structure shown. Active and inactive are the calls of the source. The calls are words filed in the database; no cut-off is given here.

What was measured:
Type in all cases: functional, cell-based
[1] = test system: HepG2; assay: Antiproliferative activity against human HepG2 cells assessed as inhibition of cell proliferation after 72 hrs by CCK8 assay; settings: HepG2, 72 h
Summary of the method: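 HepG2 cells maintained in DMEM with 10% FBS and penicillin/streptomycin at 37 °C, 5% CO2. After overnight adherence, compound exposure lasted 72 h. Viable cells detected with CCK-8 (2 h incubation) by absorbance at 450 nm. Positive control was mitomycin. Assays in duplicate.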

[2] = test system: HT-1080; assay: Antiproliferative activity against human HT1080 cells assessed as inhibition of cell proliferation after 72 hrs by CCK8 assay; settings: HT-1080, 72 h
Summary of the method: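 HT1080 fibrosarcoma cells cultured in alpha-MEM with 10% FBS and penicillin/streptomycin, 37 °C, 5% CO2. Seeded, allowed to adhere overnight, then incubated with compound for 72 h. CCK-8 added for 2 h, then A450 read. Mitomycin was the positive control. Duplicate experiments.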

[3] = test system: A549; assay: Antiproliferative activity against human A549 cells assessed as inhibition of cell proliferation after 72 hrs by CCK8 assay; settings: A549, 72 h
Summary of the method: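 A549 cells grown in RPMI 1640 with 10% FBS and penicillin/streptomycin at 37 °C, 5% CO2. Cells adhered overnight, then treated with compound for 72 h. CCK-8 added for 2 h at 37 °C, absorbance read at 450 nm. Mitomycin served as positive control. Run in duplicate.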

[4] = test system: HUVEC; assay: Antiproliferative activity against human HUVEC assessed as inhibition of cell proliferation after 72 hrs by CCK8 assay
Summary of the method: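 HUVECs at passages 2–6 grown in endothelial cell medium with 0.03 mg/mL endothelial cell growth supplement, 10% FBS, 0.1 mg/mL heparin and penicillin/streptomycin. Cells adhered overnight, then compound added for 72 h at 37 °C, 5% CO2. CCK-8 added for 2 h and absorbance read at 450 nm. Mitomycin positive control; duplicates.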

[5] = test system: HUVEC; assay: Antiangiogenic activity against human HUVEC assessed as inhibition of endothelial cell tube formation at 1 ug/ml after 22 hrs by Matrigel assay
Summary of the method: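 HUVECs (passages 2–6) seeded at 25 000 cells/well onto a Matrigel layer and exposed to compound for 22 h; images taken 22 h after plating at ×40. Capillary tube formation scored as total length of capillary structures in two representative fields per experiment. Colchicine served as positive control.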

| SMILES | IC50 [1] | IC50 [2] | IC50 [3] | IC50 [4] | inhibition [5] |
| --- | --- | --- | --- | --- | --- |
| C[C@@H]1CCC[C@]2(C)C[C@@H]3OC(=O)C(CO)=C3C=C12 [MACROPHYLLILACTONE E] | 31.2 µg/mL (≈ 126 µM) | 28.5 µg/mL (≈ 115 µM) | 16.2 µg/mL (≈ 65.3 µM) |  |  |
| CO[C@@]12[C@H](COC(N)=O)C3=C(C(=O)C(C)=C(N)C3=O)N1C[C@@H]1N[C@@H]12 [MITOMYCIN] | 0.14 µg/mL (≈ 0.419 µM) | 0.15 µg/mL (≈ 0.449 µM) | 0.54 µg/mL (≈ 1.62 µM) |  |  |
| C[C@@H]1C2=C[C@H]3[C@@H](C[C@@]2(C)CC[C@@H]1O)OC(=O)[C@@]3(O)CCl [RACEMOSALACTONE B] | > 50 µg/mL | > 50 µg/mL | 37.3 µg/mL (≈ 124 µM) |  |  |
| C=C1C(=O)O[C@@H]2C[C@@]3(C)CCCC(=C)[C@@H]3C[C@H]12 [ISOALANTOLACTONE] | 1.77 µg/mL (≈ 7.62 µM) | 0.795 µg/mL (≈ 3.42 µM) | 0.38 µg/mL (≈ 1.64 µM) | 2.5 µg/mL (≈ 10.8 µM) | Active |
| C[C@@H]1C2=C[C@H]3[C@@H](C[C@@]2(C)CC[C@@H]1O)OC(=O)[C@@H]3C | > 50 µg/mL | > 50 µg/mL | > 50 µg/mL |  |  |
| C=C1C(=O)O[C@@H]2C[C@@]3(C)CCC[C@H](C)[C@@]34O[C@H]4[C@H]12 | 2.73 µg/mL (≈ 11 µM) | 1.32 µg/mL (≈ 5.32 µM) | 1.59 µg/mL (≈ 6.4 µM) |  |  |
| C=C1C(=O)O[C@@H]2C[C@@]3(C)CCC[C@H](C)C3=C[C@H]12 [HELENINE] | 1.3 µg/mL (≈ 5.6 µM) | 0.696 µg/mL (≈ 3 µM) | 0.55 µg/mL (≈ 2.37 µM) | 2.4 µg/mL (≈ 10.3 µM) | Active |
| C=C1C(=O)O[C@@H]2C[C@@]3(C)CCCC(C)=C3C[C@H]12 [ALLOALANTOLACTONE] | 3.57 µg/mL (≈ 15.4 µM) | 3.87 µg/mL (≈ 16.7 µM) | 2.67 µg/mL (≈ 11.5 µM) |  |  |
| C[C@@H]1C(=O)O[C@@H]2C[C@@]3(C)CCC[C@H](C)C3=C[C@]12O [RACEMOSALACTONE C] | > 50 µg/mL | > 50 µg/mL | 27.8 µg/mL (≈ 111 µM) |  |  |
| C=C1C(=O)O[C@@H]2C[C@@]3(C)CCC[C@H](C)[C@]3(O)C[C@H]12 [RACEMOSALACTONE A] | 2.76 µg/mL (≈ 11 µM) | 1.88 µg/mL (≈ 7.51 µM) | 1.51 µg/mL (≈ 6.03 µM) |  |  |
| C[C@H]1CCC[C@]2(C)C[C@H]3OC(=O)[C@](C)(O)[C@H]3C=C12 | > 50 µg/mL | > 50 µg/mL | > 50 µg/mL |  |  |
| C=C1C(=O)O[C@@H]2C[C@@]3(C)CCC[C@]4(CO4)[C@@H]3C[C@H]12 | 3.78 µg/mL (≈ 15.2 µM) | 3.51 µg/mL (≈ 14.1 µM) | 2.65 µg/mL (≈ 10.7 µM) |  |  |
| C=C1C(=O)O[C@@H]2C[C@@]3(C)CC[C@@H](O)C(=C)[C@@H]3C[C@H]12 [ISOTELEKIN] | 4.19 µg/mL (≈ 16.9 µM) | 2.44 µg/mL (≈ 9.83 µM) | 1.47 µg/mL (≈ 5.92 µM) |  |  |
| C[C@@H]1C(=O)O[C@@H]2C[C@@]3(C)CCC[C@H](C)C3=C[C@H]12 | > 50 µg/mL | > 50 µg/mL | 24.8 µg/mL (≈ 106 µM) |  |  |
| C=C1C(=O)O[C@@H]2C[C@@]3(C)CCCC(=C)[C@]3(O)C[C@H]12 [TELEKIN] | 8.14 µg/mL (≈ 32.8 µM) | 3.5 µg/mL (≈ 14.1 µM) | 4.27 µg/mL (≈ 17.2 µM) |  |  |
| C[C@@H]1C(=O)O[C@@H]2C[C@@]3(C)CCC[C@H](C)[C@@]34O[C@H]4[C@H]12 [DIHYDROEPOXYALANTOLACTONE] | 25.3 µg/mL (≈ 101 µM) | 17.4 µg/mL (≈ 69.5 µM) | 16.2 µg/mL (≈ 64.8 µM) |  |  |

Continued, in another order:

| IC50 [1] | IC50 [2] | IC50 [3] | SMILES | IC50 [4] | inhibition [5] |
| --- | --- | --- | --- | --- | --- |
| > 50 µg/mL | > 50 µg/mL | > 50 µg/mL | C=C1C[C@H](O)C[C@]2(C)C[C@H]3OC(=O)[C@@H](C)[C@H]3C[C@@H]12 |  |  |
| > 50 µg/mL | > 50 µg/mL | > 50 µg/mL | C=C1C[C@H](O)C[C@]2(C)C[C@H]3OC(=O)[C@H](C)[C@H]3C[C@@H]12 |  |  |
| > 50 µg/mL | > 50 µg/mL | 38.6 µg/mL (≈ 154 µM) | C[C@H]1C(=O)O[C@@H]2CC3=C[C@@H](O)C[C@H](C)[C@@]3(C)C[C@@H]21 [RACEMOSALACTONE E] |  |  |
| > 50 µg/mL | > 50 µg/mL | > 50 µg/mL | C=C1CCC[C@]2(C)C[C@H]3OC(=O)[C@@H](C)[C@H]3C[C@@H]12 [DIHYDROISOALANTOLACTONE] |  |  |
| > 50 µg/mL | > 50 µg/mL | 22.5 µg/mL (≈ 90.8 µM) | CC1=C2C[C@@H]3[C@H](C)C(=O)O[C@@H]3C[C@@]2(C)CCC1=O |  |  |
| > 50 µg/mL | > 50 µg/mL | > 50 µg/mL | C=C1C[C@H](O)C[C@]2(C)C[C@H]3OC(=O)[C@](C)(O)[C@H]3C[C@@H]12 [RACEMOSALACTONE D] |  |  |
| 26.1 µg/mL (≈ 104 µM) | 20.1 µg/mL (≈ 80.3 µM) | 24.8 µg/mL (≈ 99.1 µM) | C[C@@H]1C(=O)O[C@@H]2C[C@@]3(C)C[C@@H](O)C[C@H](C)C3=C[C@H]12 |  |  |
| > 50 µg/mL | > 50 µg/mL | > 50 µg/mL | C[C@@H]1C(=O)O[C@@H]2C[C@@]3(C)CCC[C@]4(CO4)[C@@H]3C[C@H]12 |  |  |
